This is a sample that favours compounds with a hit; in the whole collection about 2.2% have one here.
NR2E3 ag-1 – human photoreceptor-specific nuclear receptor agonism | CHO-S Gal4-NCOR/VP16-NR2E3 two-hybrid, luciferase | inhibition of corepressor binding, % at 3.98 µM | actives 0.35% (n = 360,000) | AID 602229;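 active = inhibition above the mean of all tested compounds plus 3 SD, cut at about 70% in these data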;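 note: 0% = DMSO with NR2E3 transfected cells and 100% = cells lacking NR2E3 construct; higher means lower luciferase signal from less NR2E3 corepressor binding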
Target sequence (Q9Y5X4 whole entry, looked up, the tested form may be a part): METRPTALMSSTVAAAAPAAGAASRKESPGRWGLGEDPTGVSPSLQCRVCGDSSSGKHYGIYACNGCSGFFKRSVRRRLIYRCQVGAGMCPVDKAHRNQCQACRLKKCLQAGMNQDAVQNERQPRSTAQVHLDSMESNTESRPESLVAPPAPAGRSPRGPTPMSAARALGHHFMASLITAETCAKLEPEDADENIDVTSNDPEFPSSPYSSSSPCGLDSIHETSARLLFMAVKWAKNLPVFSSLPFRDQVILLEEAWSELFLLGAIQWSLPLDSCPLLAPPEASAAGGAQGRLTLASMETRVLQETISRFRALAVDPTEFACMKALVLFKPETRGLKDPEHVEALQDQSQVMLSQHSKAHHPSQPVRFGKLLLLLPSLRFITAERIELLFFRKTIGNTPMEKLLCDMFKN
NR2E3 ag-2 – activates human photoreceptor nuclear receptor NR2E3 | actives 0.12% (n = 320,000) | inhibition of corepressor binding, % at 4.78 µM | GST-NR2E3/biotin-RetCOR TR-FRET, 1536-well | Q9Y5X4;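 active = percent inhibition above the cutoff of mean plus 3 SD of all tested compounds, set per screening campaign, cut at about 20% in these data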;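 note: 0% = DMSO wells and 100% = biotin wells as full block of FRET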
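Material: NR2E3–RetCOR corepressor complex / Amount: 1.35 nM GST-NR2E3 / Medium: Tris pH 7.5 / Compound: single nominal compound dose of 4.8 µM / Incubation: 5 h at 4 °C / Technique: TR-FRET, Eu(K)-anti-GST donor, streptavidin-D2 acceptor, ex 340, em 617/671 nm / Read-out basis: percent loss of FRET ratio relative to control wells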
GalR3 antagonist – blocks the human galanin receptor 3. inhibition, % at 3 µM. AID 651719. O60755. HEK293 GalR3-CNG cAMP membrane potential fluorescence; galR3 body fused to GalR1 C-terminus. actives 0.44% (n = 360,000);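 active = inhibition above the screen-wide average plus 3 SD, cut at about 13% in these data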;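 note: forskolin and galanin both at EC90 stimulate the cells; cAMP rise reported by CNG channel membrane potential dye signal; 0% = forskolin plus galanin with DMSO and 100% = forskolin alone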
SMARCA2 act – activators of SMARCA2 function | MG213 cells, MMTV-luciferase reporter, dexamethasone, overnight | actives 1% (n = 370,000) | activation, % at 9.1 µM; in the data active = activation above about 7.8%;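 note: 0% = vehicle wells and 100% = reference activator wells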
COUP-TFII inh – inhibitors of human COUP-TFII (NR2F2); P24468; HEK293T NGFI-A luciferase reporter, luminescence; inhibition, % at 8.6 µM; actives 0.7% (n = 370,000);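 active = inhibition above a per-plate cutoff, mean inhibition of test wells between control levels plus 3 SD, cut at about 38% in these data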;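 note: cells cotransfected with COUP-TFII expression vector driving the NGFI-A reporter; 0% = median of COUP-TF2 test wells and 100% = reporter-only cells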
Gal4-VP16 ctr – inhibits VP16 reporter, flagging COUP-TFII antagonist hits | shares compounds with COUP-TFII inh | HEK293 Gal4-VP16 luciferase reporter, luminescence | inhibition, % at 8.5 µM | actives 25% (n = 2,500); in the data active = inhibition above about 13%
NR2F2 inh conf – COUP-TFII (NR2F2) inhibition, confirmation assay; shares compounds with COUP-TFII inh; HEK293 NGFI-A luciferase reporter, luminescence; inhibition, % at 8.5 µM; actives 45% (n = 2,500); AID 687008;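 active = mean inhibition over three repeats above a set limit taken from the earlier primary screen, cut at about 38% in these data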;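 note: 100% = cells given the luciferase reporter alone without the COUP-TF2 vector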
Active calls of the source: *; / = not tested or not shown.

SMILES | NR2E3 ag-1 | NR2E3 ag-2 | GalR3 antagonist | SMARCA2 act | COUP-TFII inh | Gal4-VP16 ctr | NR2F2 inh conf
COc1ccc(/C=C/S(=O)(=O)NCCc2ccccc2)c(CNC(=O)OC(C)(C)C)c1 | / | / | / | -3 | -10 | / | /
Cc1cc(C)cc(N(CC(=O)NC2CCC(C)CC2)S(=O)(=O)c2ccccc2)c1 (stereo not drawn) | / | / | / | -2 | -16 | / | /
Cn1ccnc1C(=O)O[C@@H]1CCC[C@@]2(C(=O)N(Cc3ccccc3)c3ccccc32)[C@H]1NC(=O)CCc1ccccc1 | / | / | / | 2 | -14 | / | /
Cc1ccccc1Cn1cc(CN2[C@@H](C)COc3cc(Br)ccc3S2(=O)=O)nn1 | / | / | / | -3 | 6 | / | /
NC(=Nc1nc(-c2ccccn2)cc2ccccc12)c1ccccn1 | 45 | / | -5 | 2 | 42* | -8 | -2
CC(C)OCCCNc1ncnc2c1[nH]c1ccccc12 | 39 | -2 | -7 | -5 | 66* | -34 | 37
O=C(/C=C/Nc1ccccc1Br)c1ccccn1 | 24 | 1 | -3 | -4 | 68* | 61* | 80*
COc1ccc(CCNC(=O)CCNC(=O)c2ccc([N+](=O)[O-])cc2)cc1 | -16 | -3 | -10 | 1 | 39* | 4 | 3
CCC[C@H]1[C@@H](OC(=O)NCc2ccc(C)cc2)CC[C@@]23CCCN2C(=O)CCC[C@@H]13 | / | / | / | / | 31 | / | /
O=C(NO)c1ccc(OC(F)F)cc1 | -22 | 1 | 0 | -3 | 45* | -11 | 36
CN(C)[C@@H]1CCN(c2cccc3c2S(=O)(=O)N2CC[C@H](C2)O3)C1 | / | / | / | 0 | -7 | / | /
CC(C)n1nnnc1SCC(=O)c1ccc2c(c1)OCCO2 | -102 | 3 | -1 | 5 | -43 | / | /
O=C(Nc1ccc(OC(F)(F)F)cc1)Nc1c(-c2ccc(F)cc2)nc2ncccn12 | / | / | / | -3 | -2 | / | /
C=Cc1ccc(C(=O)Nc2nnc(-c3cccnc3)s2)cc1 | / | / | / | 4 | -17 | / | /
Cc1ccc(S(=O)(=O)N2C(c3ccc(Cl)c(Cl)c3)CC=C(C(=O)O)C2c2ccc(Cl)cc2)cc1 (stereo not drawn) | / | / | -2 | -7 | 9 | / | /
N#CCC[C@@H]1CC[C@]2(CCCN(Cc3ccc(Br)cc3)C2)O1 | / | / | / | 6 | -3 | / | /
Cc1ccc2[nH]c3c(NCc4ccccc4)ncnc3c2c1 | / | / | -1 | -4 | 48* | -59 | -18
Nc1[nH]c(C(=O)c2ccccc2)c(-c2cccc3ccccc23)c1C(=O)c1c(-c2ccccc2)[nH]c2ccccc12 | / | / | / | / | 20 | / | /
CCN1C/C(=C/c2ccc(N3CCOCC3)cc2)C(=O)/C(=C/c2ccc(N3CCOCC3)cc2)C1 | 30 | 1 | 0 | -2 | 37* | 24* | 39*
Cc1c(C(=O)OCC2CCCO2)[nH]c2c1C(=O)CC(c1ccc(N(C)C)cc1)C2 (stereo not drawn) | -12 | -3 | 5 | -4 | 37* | -15 | 5
Cc1cccc(OCC(=O)Nc2ccncc2)c1C | -29 | 0 | -9 | -4 | 39* | -8 | 32
CC(=O)c1ccc(NC(=O)c2ccc(C)c(S(=O)(=O)N3CCOCC3)c2)cc1 | -28 | 3 | -6 | -1 | -1 | / | /
Cc1cccc(Oc2cc(NC(=O)c3ccccc3)cc([N+](=O)[O-])c2)c1 | 22 | -2 | -9 | -5 | 50* | -6 | 26
O=c1c2ccccc2nc2n1C(CSCc1ccc(Cl)cc1)CS2 (stereo not drawn) | 6 | -4 | -4 | -4 | 42* | 2 | 14
CC(C)(C)c1ccc(-c2nnc(SCc3cccc4ccccc34)n2Cc2ccco2)cc1 | / | / | / | -7 | 12 | / | /
Cc1nc(Nc2ncc(C(=O)Nc3c(C)cccc3Cl)s2)cc(N2CCN(CCO)CC2)n1 | / | / | / | 8 | 39* | 3 | 18
COc1ccc2c(c1)c(C(C)=O)c(C)n2CCc1ccccc1 | -19 | 2 | -13 | -5 | 53* | 4 | 23
CCC(C)(C)c1ccc(OCCCC[n+]2cccc(C)c2)c(C(C)(C)CC)c1 | 10 | / | 1 | -14 | 62* | 3 | 38*

Source: PubChem
